Test results published in ChEMBL document CHEMBL1141553, “Synthesis and pharmacological activity of chalcones derived from 2,4,6-trimethoxyacetophenone in RAW 264.7 cells stimulated by LPS: quantitative structure-activity relationships” (Bioorg Med Chem, 2008).

Assays:
RAW264.7 = assay: Inhibition of LPS-induced nitric oxide production in mouse RAW264.7 cells; assay type: functional, cell-based
Method in brief: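 Compounds were pre-added 30 min before LPS stimulation for 24 h. Supernatant was mixed 1:1 with Griess reagent (1% sulfanilamide, 0.1% naphthylethylenediamine dihydrochloride, 2% phosphoric acid) for 5 min at room temperature. Nitrite was read at OD 550 nm against a NaNO₂ standard curve. IC50 came from dose–inhibition curves, mean of four independent experiments.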

[1] = Cytotoxicity against mouse RAW264.7 cells assessed as cell viability at 3.78 uM by MTT assay; assay type: cell-based; conditions: read-out: Activity
[2] = Selectivity for iNOS to nNOS
[3] = Selectivity for iNOS to eNOS
[4] = Cytotoxicity against mouse RAW264.7 cells assessed as cell viability at 13.10 uM by MTT assay; assay type: cell-based; conditions: read-out: Activity

Row | Compound | IC50 (RAW264.7) [µM] | viability at 3.78 µM [1] [%] | Selectivity ratio [2] | Selectivity ratio [3] | viability at 13.1 µM [4] [%]
1 | CC(=N)NCc1cccc(CN)c1 [1400W] | 3.78 | 82 | 200 | 5000 | –
2 | COc1cc(OC)c(C(=O)/C=C/c2ccc3c(c2)OCO3)c(OC)c1 | 13.1 | – | – | – | 100
